Measured values reported in PMC10077533 (ACS Omega, 2023).

What was measured:
[1] = test system: MDA-MB-468 breast cancer cells; experiment: JC-1 staining, mitochondrial membrane potential by flow cytometry; type: cell-based, human; conditions: MDA-MB-468, positive control, 5μM CCCP
[2] = test system: ct-DNA; conditions: obtained from the literature; cited from earlier work
[3] = test system: calf-thymus DNA (ct-DNA); conditions: classical DNA intercalator, comparison value; cited from earlier work
[4] = test system: MDA-MB-468 breast cancer cells; experiment: γ-H2AX staining, detection of DNA damage; type: cell-based, human; conditions: MDA-MB-468, 50 μM
How it was run: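 MDA-MB-468 cells treated with test compound, then immunocytochemically stained for γ-H2AX, with untreated cells as control. DNA damage imaged as red fluorescence, and red fluorescence intensity quantified.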

## N#CC(C#N)=NNc1cccc(Cl)c1 [CCCP, carbonyl cyanide m-chlorophenylhydrazone]
[1]
  cells with damaged mitochondria (JC-1 monomers): 76.98%
  cells with healthy mitochondria (red + green fluorescing JC-1 aggregates): 22.08%

## CC[n+]1c(-c2ccccc2)c2cc(N)ccc2c2ccc(N)cc21 [EtBr, ethidium bromide]
[2]
  KEtBr, EtBr binding constant: 1.0 × 10^7 M^–1
[3]
  Kb value of EtBr (KEtBr): 7 × 10^5 M^–1

## N.N.[Cl][Pt][Cl] [cisplatin]
[4]
  γH2AX (phosphorylated histone) staining: DNA damage
